Measurements published in ChEMBL document CHEMBL3124864, “Development of antimycobacterial tetrahydrothieno[2,3-c]pyridine-3-carboxamides and hexahydrocycloocta[b]thiophene-3-carboxamides: Molecular modification from known antimycobacterial lead” (Eur J Med Chem, 2014).
Values after ≈ are worked out from the molar mass of the structure shown.

Legend:
[1] = test system: Mycobacterium tuberculosis; assay: Antitubercular activity against Mycobacterium tuberculosis H37Rv ATCC 27294 after 28 days by two-fold serial dilution method; assay type: functional; conditions: H37Rv ATCC 27294, 672 h
Procedure, shortened: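 Agar dilution on Middlebrook 7H11 with OADC, compound incorporated as two-fold serial dilutions. Inoculum from fresh 7H11/OADC slants, adjusted to 1 mg/mL wet weight in 0.05% Tween 80 saline and diluted 10^-2 to about 10⁷ cfu/mL, then spotted onto the drug-containing agar. Growth read after 28 days. MIC taken as the lowest concentration giving complete inhibition.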

[2] = Cytotoxicity against mouse RAW264.7 cells assessed as growth inhibition at 50 uM after 72 hrs by MTT assay; assay type: cell-based; conditions: read-out: GI
Procedure, shortened: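 RAW 264.7 cells were exposed to compound for 72 h. Viability was read as cellular conversion of MTT to formazan using a non-radioactive cell proliferation kit. Results were expressed as percentage growth inhibition.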

[3] = test system: Mycobacterium tuberculosis; assay: Antitubercular activity against Mycobacterium tuberculosis H37Rv ATCC 27294 after 28 days by two-fold serial dilution method in presence of efflux pump inhibitor verapamil; assay type: functional; conditions: H37Rv ATCC 27294, 672 h
[4] = Selectivity index of cytotoxicity against mouse RAW264.7 cells to antitubercular activity against Mycobacterium tuberculosis H37Rv ATCC 27294; assay type: toxicity, cell-based; conditions: read-out: Selectivity Index

Compound	MIC [1]	inhibition at 72 h, 50 µM [2]	MIC [3]	selectivity ratio [4]
CC(=O)N1CCc2c(sc(NC(=O)C3CCCCC3)c2C(N)=O)C1	71.4 µM (≈ 25 µg/mL)	–	–	–
CN1CCc2c(sc(NC(=O)C3CCCCC3)c2C(N)=O)C1	7.76 µM (≈ 2.49 µg/mL)	18.3%	2.58 µM	–
CC(=O)N1CCc2c(sc(NC(=O)c3cccs3)c2C(N)=O)C1	9.15 µM (≈ 3.2 µg/mL)	–	4.57 µM	13
CC(=O)Nc1sc2c(c1C(N)=O)CCCCCC2	18.7 µM (≈ 4.99 µg/mL)	24.6%	9.36 µM	–
NC(=O)c1c(NC(=O)c2ccccc2)sc2c1CCCCCC2	15.2 µM (≈ 4.99 µg/mL)	26.6%	5.06 µM	–
COc1ccccc1C(=O)Nc1sc2c(c1C(N)=O)CCCCCC2	13.9 µM (≈ 4.99 µg/mL)	24.8%	6.96 µM	–
NC(=O)c1c(NC(=O)c2cccc([N+](=O)[O-])c2)sc2c1CCCCCC2	16.7 µM (≈ 6.24 µg/mL)	36.1%	16.7 µM	–
Cc1ccc(C(=O)Nc2sc3c(c2C(N)=O)CCCCCC3)cc1	4.54 µM (≈ 1.55 µg/mL)	20.5%	2.27 µM	–
NC(=O)c1c(NC(=O)c2ccc(Oc3ccccc3)cc2)sc2c1CCCCCC2	3.7 µM (≈ 1.56 µg/mL)	22.2%	1.23 µM	> 10
NC(=O)c1c(NC(=O)c2cccc3ccccc23)sc2c1CCCCCC2	13.2 µM (≈ 4.99 µg/mL)	28.3%	3.29 µM	–
NC(=O)c1c(NC(=O)C2CC2)sc2c1CCCCCC2	17.1 µM (≈ 4.99 µg/mL)	16.9%	8.53 µM	–
NC(=O)c1c(NC(=O)C2CCCC2)sc2c1CCCCCC2	9.73 µM (≈ 3.12 µg/mL)	18.3%	9.73 µM	–
NC(=O)c1c(NC(=O)C2CCCCC2)sc2c1CCCCCC2	9.33 µM (≈ 3.12 µg/mL)	16.6%	3.11 µM	–
CC(=O)N1CCc2c(sc(NC(=O)c3ccccc3)c2C(N)=O)C1	72.7 µM (≈ 24.9 µg/mL)	–	–	–
COc1ccccc1C(=O)Nc1sc2c(c1C(N)=O)CCN(C(C)=O)C2	66.8 µM (≈ 25 µg/mL)	–	–	–
CC(=O)N1CCc2c(sc(NC(=O)c3cccc([N+](=O)[O-])c3)c2C(N)=O)C1	64.3 µM (≈ 25 µg/mL)	–	–	–
CC(=O)N1CCc2c(sc(NC(=O)c3ccc(C)cc3)c2C(N)=O)C1	69.8 µM (≈ 24.9 µg/mL)	–	–	–

Compound	MIC [1]	inhibition at 72 h, 50 µM [2]	MIC [3]	selectivity ratio [4]
CC(=O)N1CCc2c(sc(NC(=O)c3ccc(Oc4ccccc4)cc3)c2C(N)=O)C1	57.3 µM (≈ 25 µg/mL)	–	–	–
CC(=O)N1CCc2c(sc(NC(=O)c3cccc4ccccc34)c2C(N)=O)C1	63.5 µM (≈ 25 µg/mL)	–	–	–
CC(=O)N1CCc2c(sc(NC(=O)C3CC3)c2C(N)=O)C1	81.2 µM (≈ 24.9 µg/mL)	–	–	–
CC(=O)N1CCc2c(sc(NC(=O)C3CCCC3)c2C(N)=O)C1	74.4 µM (≈ 25 µg/mL)	–	–	–
CC(=O)Nc1sc2c(c1C(N)=O)CCN(C)C2	39.4 µM (≈ 9.99 µg/mL)	–	–	–
CN1CCc2c(sc(NC(=O)c3ccccc3)c2C(N)=O)C1	37.9 µM (≈ 11.9 µg/mL)	–	–	–
COc1ccccc1C(=O)Nc1sc2c(c1C(N)=O)CCN(C)C2	36.1 µM (≈ 12.5 µg/mL)	–	–	–
CN1CCc2c(sc(NC(=O)c3cccc([N+](=O)[O-])c3)c2C(N)=O)C1	34.6 µM (≈ 12.5 µg/mL)	–	–	–
Cc1ccc(C(=O)Nc2sc3c(c2C(N)=O)CCN(C)C3)cc1	37.9 µM (≈ 12.5 µg/mL)	–	–	–
CN1CCc2c(sc(NC(=O)c3ccc(Oc4ccccc4)cc3)c2C(N)=O)C1	30.6 µM (≈ 12.5 µg/mL)	–	–	–
CN1CCc2c(sc(NC(=O)c3cccc4ccccc34)c2C(N)=O)C1	17.1 µM (≈ 6.24 µg/mL)	28.4%	8.53 µM	–
CN1CCc2c(sc(NC(=O)C3CC3)c2C(N)=O)C1	5.57 µM (≈ 1.56 µg/mL)	22.2%	2.78 µM	–
CN1CCc2c(sc(NC(=O)C3CCCC3)c2C(N)=O)C1	5.06 µM (≈ 1.56 µg/mL)	18.2%	5.06 µM	–
CC(=O)Nc1sc2c(c1C(N)=O)CCN(C(C)=O)C2	88.6 µM (≈ 24.9 µg/mL)	–	–	–
O=C(O)c1cn(C2CC2)c2cc(N3CCNCC3)c(F)cc2c1=O [CIPROFLOXACIN]	9.41 µM (≈ 3.12 µg/mL)	–	9.41 µM	–
CC[C@@H](CO)NCCN[C@@H](CC)CO [ETHAMBUTOL]	7.64 µM (≈ 1.56 µg/mL)	–	3.82 µM	–
NNC(=O)c1ccncc1 [ISONIAZID]	0.72 µM (≈ 0.0987 µg/mL)	–	0.72 µM	–
